Test results taken from ChEMBL document CHEMBL1136357, “2-arylaminothiazoles as high-affinity corticotropin-releasing factor 1 receptor (CRF1R) antagonists: synthesis, binding studies and behavioral efficacy” (Bioorg Med Chem Lett, 2003).

What was measured:
[1] = target: T1, Corticotropin-releasing factor receptor 1 (Homo sapiens, UniProt P34998); test: Binding affinity by displacement of [125I]Tyr-o-CRF from human corticotropin releasing factor receptor 1 expressed in IMR-32 human neuroblastoma cell.
T1 sequence (P34998 whole entry): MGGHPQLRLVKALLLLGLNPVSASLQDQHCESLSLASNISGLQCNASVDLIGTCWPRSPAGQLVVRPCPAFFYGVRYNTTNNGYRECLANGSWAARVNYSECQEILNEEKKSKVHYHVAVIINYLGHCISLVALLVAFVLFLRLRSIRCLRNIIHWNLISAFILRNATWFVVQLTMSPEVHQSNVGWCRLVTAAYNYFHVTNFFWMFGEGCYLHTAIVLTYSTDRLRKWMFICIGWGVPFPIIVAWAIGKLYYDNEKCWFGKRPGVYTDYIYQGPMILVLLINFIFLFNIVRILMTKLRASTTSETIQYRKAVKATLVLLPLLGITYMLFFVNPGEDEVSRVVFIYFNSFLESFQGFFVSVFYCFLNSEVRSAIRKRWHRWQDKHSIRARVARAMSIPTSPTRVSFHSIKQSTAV

[2] = Half-life in rat after peroral administration at 10 mg/kg concentration; assay type: ADME, organism-based; details: in vivo
How it was run: (§1)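 Rats were given the HCl salt at 10 mg/kg orally, and at 5 mg/kg intravenously in the same study. […] Half-life, clearance, volume of distribution and oral bioavailability (F) were derived from the same study.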

[3] = Ratio in brain to that of rat plasma for 2 hr after peroral administration at 10 mg/kg; assay type: ADME, organism-based; parameters: dose 10 mg/kg, route oral; details: po, read-out: B/P; how it was run: as §1
[4] = Half-life in rat after intravenous administration at 5 mg/kg concentration; details: in vivo
Rattus norvegicus [5] = test: Area under curve in rat plasma for 0-4 hr after peroral administration at 10 mg/kg; assay type: ADME, organism-based; parameters: time < 4 hr, dose 10 mg/kg, route oral; details: in vivo, po; how it was run: as §1
Rattus norvegicus [6] = test: Volume distribution in rat after intravenous administration at 5 mg/kg; details: in vivo
[7] = Oral bioavailability in rat after peroral administration at 10 mg/kg; assay type: ADME, organism-based; details: in vivo; how it was run: as §1
[8] = Ratio in brain to that of rat plasma for 2 hr after […]; assay type: ADME, organism-based; parameters: route oral; details: po, read-out: B/P
[9] = Plasma clearance in rat after intravenous administration at 5 mg/kg concentration
[10] = Oral bioavailability in rat after […]; assay type: ADME, organism-based; details: in vivo
Rattus norvegicus [11] = test: Area under curve in rat plasma for 0-4 hr after peroral administration at 10 mg/kg; details: in vivo, po
[12] = Plasma clearance in rat after peroral administration at 10 mg/kg concentration; assay type: ADME, organism-based; how it was run: as §1
IMR-32 = test: Compound was tested for its ability to inhibit CRF stimulatedcAMP production in IMR-32 cells.; assay type: functional, Homo sapiens
Rattus norvegicus [13] = test: Volume distribution in rat after peroral administration at 10 mg/kg; assay type: ADME, organism-based; parameters: dose 10 mg/kg, route oral; details: in vivo, po; how it was run: as §1

Compound | Ki [1] [nM] | also measured
CCCN(Cc1sc(Nc2ccc(OC)cc2OC)nc1C(F)(F)F)CC1CC1 | 5100 | 
CCCN(Cc1sc(Nc2c(Cl)cc(Cl)cc2Cl)nc1C(F)(F)F)CC1CC1 |  | half-life [2]: 7.6 h; Kp at 2 h [3]: 2; half-life [4]: 7.6 h; AUC (Rattus norvegicus [5]): 1730 ng·h/mL; Vd (Rattus norvegicus [6]): 1.1 L/kg; bioavailability [7]: 9%; Kp at 2 h [8]: 2; clearance [9]: 16 mL/min/kg; bioavailability [10]: 9%; AUC (Rattus norvegicus [11]): 1730 ng·h/mL; CL/F [12]: 16 mL/min/kg; Inhibition (IMR-32): 90%; Vd (Rattus norvegicus [13]): 1.1 L/kg
CCCN(CCC)C(=O)c1sc(Nc2c(Cl)cc(Cl)cc2Cl)nc1C | 820 | 
COCCN(CCOC)C(=O)c1sc(Nc2c(Cl)cc(Cl)cc2Cl)nc1C | 51000 | 
CCCN(CC1CC1)C(=O)c1sc(Nc2c(Cl)cc(Cl)cc2Cl)nc1C | 360 | 
CCN(CCOC)C(=O)c1sc(Nc2c(Cl)cc(Cl)cc2Cl)nc1C | 16000 | 
CCCN(CC1CC1)C(=O)c1sc(Nc2c(Cl)cc(Cl)cc2Cl)nc1CC | 11000 | 
CCCN(Cc1sc(N(C)c2c(C)cc(C)cc2Cl)nc1C(F)(F)F)CC1CC1 | 100 | 
CCCN(Cc1sc(Nc2ccc(C(C)C)cc2Br)nc1C(F)(F)F)CC1CC1 | 2900 | 
CCCN(CC1CC1)C(=O)c1sc(Nc2c(Cl)cc(Cl)cc2Cl)nc1C(F)(F)F | 31000 | 
CCN(CC)C(=O)c1sc(Nc2c(Cl)cc(Cl)cc2Cl)nc1C | 5000 | 
CCCN(Cc1sc(Nc2c(C)cc(Cl)cc2C)nc1C(F)(F)F)CC1CC1 | 73 | 
CCCN(Cc1sc(Nc2c(CC)cccc2CC)nc1C(F)(F)F)CC1CC1 | > 40000 | 

Further lines, with some results ahead:

Ki [1] [nM] | Compound | also measured
16 | CCCN(Cc1sc(Nc2c(C)cc(Cl)cc2Cl)nc1C(F)(F)F)CC1CC1 | 
60 | CCCN(Cc1sc(Nc2c(C)cc(C)cc2C)nc1C(F)(F)F)CC1CC1 | 
23 | CCCN(Cc1sc(Nc2c(C)cc(C)cc2Cl)nc1C(F)(F)F)CC1CC1 | 
28 | CCCN(Cc1sc(Nc2c(Cl)cc(C(F)(F)F)cc2Cl)nc1C(F)(F)F)CC1CC1 | 
28 | CCCN(Cc1sc(Nc2c(Br)cc(C)cc2Br)nc1C(F)(F)F)CC1CC1 | 
56 | CCCN(Cc1sc(N(CC)c2ccc(C(C)C)cc2Br)nc1C(F)(F)F)CC1CC1 | 
67 | CCCN(Cc1sc(N(CC)c2c(C)cc(C)cc2Cl)nc1C(F)(F)F)CC1CC1 | 
21 | CCCN(Cc1sc(Nc2c(C)cc(C)cc2Br)nc1C(F)(F)F)CC1CC1 | 
7.8 | CCCN(Cc1sc(Nc2c(Br)cc(Br)cc2Br)nc1C(F)(F)F)CC1CC1 | 
20 | CCCN(CC1CC1)c1nc(C)nc(Nc2c(Cl)cc(Cl)cc2Cl)c1Cl | 
